Bioassay records as filed in PubChem BioAssay.
Yeast lifespan up – yeast lifespan extension. actives 0.68% (n = 130,000). inhibition of the nicotinamide effect, % at 10 µM. AID 775. S. cerevisiae growth with nicotinamide, OD615; deaD strain in restrictive glucose medium;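 active means inhibition above a set limit, placed 3 SD over the median of all compounds, cut at about 26% in these data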;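 further: 0% = nicotinamide-treated wells and 100% = cells grown without nicotinamide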
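Buffer or medium: CSMM-D glucose medium, restrictive; test system: modified budding yeast, DeaD strain; compound: single dose 10 µM compound, 0.25% DMSO; schedule: culture preincubation 4 h, compound exposure 48 h, both 30 °C; detection: optical density (absorbance) at 615 nm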
Insulin prom inh – TRM-6 insulin promoter activity inhibition | TRM-6 cells, insulin promoter-eGFP reporter, imaging; reporter expression induced with tamoxifen | inhibition, % at 2 µM | actives 0.9% (n = 130,000) | AID 1273;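 active means inhibition above the mean plus 3 SD, with well images judged a real hit on visual review, cut at about 60% in these data, passing the limit was not always enough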
Insulin prom up – MIN6 insulin promoter up-regulation; AID 1625; MIN6 insulin promoter-GFP reporter, high-content imaging; hits give high values; z-score at 5 µM; actives 0.3% (n = 190,000);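 active means z-score above 3 at 5 µM with at least 500 cells counted in the well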
RAM inhibit – blocks the yeast RAM network | S. cerevisiae dse1pr::URA3 reporter, 5-FOA growth OD615, 2 d; analog-sensitive cbk1-as2 kinase mutant strain | inhibition, % at 50 µM | actives 1.8% (n = 190,000);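 active means inhibition above a set limit, 3 SD over mean compound inhibition, cut at about 8.4% in these data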;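 further: 0% = DMSO-only wells with no growth and 100% = 10 µM 1-NA-PP1 full growth; inhibition rescues growth on 5-FOA so higher OD means more RAM inhibition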
BB579 growth dn – yeast BB579 growth reduction in restrictive medium; S. cerevisiae BB579 growth, OD615, 48 h; inhibition, % at 10 µM; actives 0.51% (n = 140,000);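 active means inhibition above a set limit, 3 SD over the mean compound inhibition, cut at about 44% in these data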
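controls = amphotericin B 10 µg/mL, positive | assay system = DeaD yeast strain BB579 | schedule = 48 h compound exposure at 30 °C after 4 h preincubation | detection = OD615 turbidity measurement | medium = restrictive CSMM-D medium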
Starred values were filed as active, the others as inactive; . = no result shown. An excerpt weighted towards active compounds, which were near 3% of everything screened.

SMILES	Yeast lifespan up	Insulin prom inh	Insulin prom up	RAM inhibit	BB579 growth dn
CCN(CC)C(c1ccc(F)cc1)c1nnnn1CC1CCCO1 (stereo not given)	3	93*	-0.29	2	-8
COc1ccccc1CN(Cc1nc2ccccc2c(=O)[nH]1)C(=O)Nc1cccc(C)c1	66*	-25	.	4	6
Cc1ccc(S(=O)(=O)c2c(N)n(CCN3CCOCC3)c3nc4ccccc4nc23)cc1C	-3	-6	0.07	11*	-33
CCc1nc2ccccc2c(=O)n1NC(=O)c1c(O)c2cccc3c2n(c1=O)CCC3	-6	-26	0.18	3	83*
N=c1sccn1CC(=O)NC(=O)NC1CCCC1	6	88*	.	2	18
N#Cc1ccccc1OCC(=O)OCC(=O)N1CCN(C(=O)c2ccco2)CC1	.	.	-0.44	0	.
c1ccc(-n2nnnc2SCc2cccc(CSc3nnnn3-c3ccccc3)n2)cc1	.	19	-0.51	8.9*	-40
Cc1ccc(C2C(/C=C3/SC(=S)NC3=O)=C(c3cccs3)Oc3ccccc32)cc1 (stereo not given)	-3	-21	-0.16	10*	-79
COC(=O)CCS(=O)(=O)c1nc(-c2ccccc2)cc(C(F)(F)F)n1	77*	-8	.	-1	-8
Cc1ccc(S(=O)(=O)N(C)C)cc1NC(=O)c1ccc2ccccc2n1	.	.	0.25	.	.
CCOC(=O)c1ccc(NC(=O)c2ccccc2[N+](=O)[O-])cc1	-3	-3	-0.82	0	3
CCC(C)NC(=O)c1ccccc1NC(=O)COc1ccc(OC)cc1 (stereo not given)	-10	79*	.	6	-51
CCN(C=NC1=NN(c2cccc(C(F)(F)F)c2)CC1)CC	-3	62*	-0.47	0	-10
NS(=O)(=O)c1ccc(NC(=O)N2c3ccccc3Sc3ccccc32)cc1	-5	.	0.6	9.4*	-36
C=CCSC1=N/C(=C\c2cccnc2)C(=O)N1c1ccc(OC)cc1	0	-7	0.9	4	-8
Cc1ccc(CSc2nnc(-c3ccc(S(=O)(=O)N4CCCC4)cc3)o2)cc1	3	-3	.	10*	-35
Cc1ncc(C23CC4CC(CC(C4)C2)C3)[nH]1	152*	.	-0.53	1	-34
Cc1ccc(/C=C/c2nc3ccccc3[nH]2)o1	.	71*	-0.52	1	.
O=C(NN1C(=O)/C(=C/C=C/c2ccco2)SC1=S)c1ccncc1	.	.	0.15	.	.
COc1ccccc1C(=O)COC(=O)c1ccccc1OCC(=O)Nc1ccc(SC(F)F)cc1	4	-6	-0.42	9.2*	-8
CCOc1ccc(-n2nnnc2SCC(=O)NNC(=O)c2ccco2)cc1	.	.	-0.64	1	.
O=C(Cc1ccccc1)NNS(=O)(=O)c1ccc(F)cc1	.	.	-1.1	0	.
CCN1CCN(c2cc(=O)n(Cc3ccc(F)cc3)c(=O)[nH]2)CC1	.	78*	-0.42	1	.
c1ccc2c(N3CCCCC3)nc(N3CCCCC3)nc2c1	-9	50	2.3	-1	16
C=CCNC(=O)/C(C#N)=C/c1ccccc1OCc1ccc(C(=O)OC)cc1	35*	.	-0.18	7	-52
SMILES	Yeast lifespan up	Insulin prom inh	Insulin prom up	RAM inhibit	BB579 growth dn
Cn1c(SCC(=O)N/N=C/c2ccc([N+](=O)[O-])s2)nnc1-c1ccc(Cl)cc1	-6	-66	-0.13	-1	99*
COc1ccc(C2=C(N)c3ccccc3C2=O)cc1	-14	71*	0.83	1	10
COc1cc(OC)c2ccc(=O)oc2c1C(CC(=O)N1CCOCC1)c1ccc(N(C)C)cc1 (stereo not given)	.	.	0.03	.	.
CCCOc1ccc(/C=c2\sc3ncnn3c2=O)cc1	.	.	-0.29	2	.
CC(NC(=O)c1ccccc1)c1ccc(Br)cc1 (stereo not given)	.	88*	-0.07	2	.
O=C(c1ccc(F)cc1Cl)N(c1ccccn1)C1CCCCC1	.	.	-0.55	1	.
CN1CCN(CC(O)COc2ccc(C34CC5CC(CC(C5)C3)C4)cc2)CC1 (stereo not given)	.	.	-1.7	0	.
CCOC(=O)c1c(-c2ccc(C)o2)csc1NC(=O)CN1CCCCC1	.	.	0.03	0	.
CCOC(=O)c1sc(-c2ccc(Cl)cc2)nc1O	.	.	-0.53	.	.
c1ccc(-n2ncc3c2ncn2cnnc32)cc1	-28	-3	0.98	3	3
COc1ccc(S(=O)(=O)c2nnn(-c3ccccc3Cl)c2N)cc1	.	73*	-0.56	0	.
